Screening data deposited in PubChem BioAssay by several laboratories.
A selection: hits, their analogues and other compounds. The true share with any hit is near 2.2%.
PfGluPho inh = PfG6PD (Plasmodium falciparum) enzyme inhibition | PfGluPho enzyme, NADPH resazurin-diaphorase fluorescence | inhibition, % at 20 µM | 0.78% of 350,000 active | AID 504690;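 active = inhibition reaching at least a set limit at 20 µM in the primary screen, cut at about 59% in these data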;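 also: 0% = DMSO wells with substrate and 100% = DMSO wells lacking glucose-6-phosphate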
HKDC1 inhibitor = blocks human hexokinase HKDC1 activity; recombinant HKDC1, G6PDH/diaphorase resazurin coupled fluorescence; 0.16% of 340,000 active; inhibition, % at 20 µM; Q2TB90;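 active = inhibition above about 35% when tested at 20 µM, limit read from the data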;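 also: plate controls were DMSO wells with enzyme for no effect and DMSO wells lacking enzyme for full effect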
Target sequence (Q2TB90 whole entry, looked up): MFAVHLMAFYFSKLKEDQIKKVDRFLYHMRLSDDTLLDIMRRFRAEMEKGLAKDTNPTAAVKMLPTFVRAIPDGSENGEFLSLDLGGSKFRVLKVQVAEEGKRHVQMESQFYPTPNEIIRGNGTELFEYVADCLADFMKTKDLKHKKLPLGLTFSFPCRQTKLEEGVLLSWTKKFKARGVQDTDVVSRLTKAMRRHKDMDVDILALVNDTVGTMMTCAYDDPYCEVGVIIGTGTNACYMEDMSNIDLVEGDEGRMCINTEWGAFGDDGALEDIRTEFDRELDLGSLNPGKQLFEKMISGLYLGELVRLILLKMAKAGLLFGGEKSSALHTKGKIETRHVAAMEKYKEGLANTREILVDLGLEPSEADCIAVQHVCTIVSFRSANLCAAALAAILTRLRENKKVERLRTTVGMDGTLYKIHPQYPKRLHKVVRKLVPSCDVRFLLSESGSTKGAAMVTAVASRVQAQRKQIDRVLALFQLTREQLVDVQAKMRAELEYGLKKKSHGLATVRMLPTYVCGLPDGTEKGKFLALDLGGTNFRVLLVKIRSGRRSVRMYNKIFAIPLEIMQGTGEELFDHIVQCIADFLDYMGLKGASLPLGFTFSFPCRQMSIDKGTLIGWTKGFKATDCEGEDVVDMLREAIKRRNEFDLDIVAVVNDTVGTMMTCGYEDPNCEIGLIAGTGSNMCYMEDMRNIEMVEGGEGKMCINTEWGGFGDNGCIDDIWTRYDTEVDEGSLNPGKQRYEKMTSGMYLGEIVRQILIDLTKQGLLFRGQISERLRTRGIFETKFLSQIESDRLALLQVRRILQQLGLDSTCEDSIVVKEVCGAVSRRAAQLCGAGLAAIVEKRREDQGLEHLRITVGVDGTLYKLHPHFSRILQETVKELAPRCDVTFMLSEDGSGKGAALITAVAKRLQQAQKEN
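System: Recombinant HKDC1 hexokinase | Amount: HKDC1 at 5 µg/mL | Reagent: Glucose with 1 mM ATP | Doses: Single 20 µM dose | Incubation: Reaction time 90 min, room temperature, protected from light | Signal: Coupled resazurin fluorescence, excitation 525 nm, emission 613 nm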
ABHD5-PLIN5 inh = blocks binding of human ABHD5 to perilipin-5. Q00G26+Q8WTS1. Split G. princeps luciferase complementation, luminescence, 4 h. inhibition, % at 4 µM. 0.78% of 360,000 active. AID 602281;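 active = inhibition above the mean inhibition across every tested compound plus 3 SD, cut at about 22% in these data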;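 also: 0% = DMSO only wells and the 100% control is not disclosed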
Granule exo inh = lytic granule exocytosis inhibition; TALL-104 LAMP-1 surface exposure, flow cytometry; cells stimulated with thapsigargin and PMA; inhibition, % at 10 µM; 0.66% of 360,000 active; AID 651702;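 active = inhibition above about 55%, limit read from the data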
PfGluPho conf = confirmation of Plasmodium falciparum G6PD inhibitors. inhibition, % at 20 µM. shares compounds with PfGluPho inh. recombinant PfGluPho, NADPH-diaphorase-resazurin fluorescence. 34% of 2,400 active;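 active = inhibition of at least 50% at 20 µM in any single replicate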;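 also: 0% = DMSO with substrate and 100% = DMSO lacking glucose-6-phosphate substrate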
Diaph ctr 10uM = counter-screen for P. falciparum G6PD inhibitors: diaphorase inhibitors, oxidizers; shares compounds with PfGluPho inh; diaphorase-coupled resazurin reduction, fluorescence, NADPH 10 uM; inhibition, % at 20 µM; 39% of 820 active;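 active = average inhibition reaching 50% or more with the compound at 20 µM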;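 also: resorufin red fluorescence formed as diaphorase reduces resazurin using NADPH; 0% = DMSO with enzyme and 100% = DMSO without enzyme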
Diaph ctr 30uM = counter-screen for P. falciparum G6PD inhibitors: diaphorase inhibitors, oxidizers; shares compounds with PfGluPho inh; Diaphorase/resazurin coupled assay, resorufin fluorescence, 30 uM NADPH; inhibition, % at 20 µM; 29% of 820 active; AID 504863;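 active = inhibition averaging 50% or more, tested at 20 µM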;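 also: 0% = DMSO with enzyme and 100% = DMSO wells lacking diaphorase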
* = called active by the depositor.

CCOc1ccccc1Oc1nc(-c2ccccc2O)nc2ccccc12 was read as PfGluPho inh 86*, HKDC1 inhibitor 2, ABHD5-PLIN5 inh 6, Granule exo inh 8 and PfGluPho conf 15.
`O=C1c2cccnc2C(=O)N1Cc1ccc(S(=O)(=O)N2CCOc3ccccc32)cc1` gave PfGluPho inh -1, HKDC1 inhibitor 0, ABHD5-PLIN5 inh -1 and Granule exo inh -5.
For COc1ccc(-c2nc3ccc(Br)cn3c2Cc2cccc(Cl)c2)cc1OC the results were ABHD5-PLIN5 inh 6 and Granule exo inh -3.
Screening CCCc1nc2sc3ccccc3c(=O)c2c(=O)n1Cc1ccccc1 returned PfGluPho inh -8, HKDC1 inhibitor 4, ABHD5-PLIN5 inh -10 and Granule exo inh -6.
Screening O=C(N/C(=C\c1ccc(F)cc1)C(=O)N1CCOCC1)c1ccccc1 returned PfGluPho inh -8, HKDC1 inhibitor -3, ABHD5-PLIN5 inh 5 and Granule exo inh -8.
For Cc1nn(S(=O)(=O)c2ccccc2)c(C)c1S(=O)(=O)N1CCOCC1 the results were PfGluPho inh -7, HKDC1 inhibitor 2, ABHD5-PLIN5 inh 9 and Granule exo inh 13.
CCOC(=O)[C@H]1[C@H]2COc3ccc(Br)cc3[C@@H]2N2C(=O)CN(Cc3ccco3)C(=O)[C@@]12C was read as PfGluPho inh 5, HKDC1 inhibitor 2, ABHD5-PLIN5 inh 15 and Granule exo inh -5.
`O=C(CSc1nc2ccc(Cl)cc2[nH]1)NCc1ccco1` gave PfGluPho inh 16, HKDC1 inhibitor 1, ABHD5-PLIN5 inh 10 and Granule exo inh -1.
Screening CCOC(=O)C(=CNc1ccc(N2CCCCC2)c(S(=O)(=O)Nc2ccccc2OC)c1)C(=O)OCC returned PfGluPho inh 65*, HKDC1 inhibitor -6, ABHD5-PLIN5 inh -16, Granule exo inh 0 and PfGluPho conf 24.
`Cc1cc(C)n2c(=S)[nH]nc2n1` gave PfGluPho inh 71*, HKDC1 inhibitor -2, ABHD5-PLIN5 inh -26, Granule exo inh 2 and PfGluPho conf 20.
For COCc1cc(=O)n2[nH]c(C(C)(C)C)cc2n1 the results were PfGluPho inh 61*, HKDC1 inhibitor -5, ABHD5-PLIN5 inh -1, Granule exo inh 0, PfGluPho conf 48*, Diaph ctr 10uM 34 and Diaph ctr 30uM 28.
`CCN1C[C@@H]2[C@@H]3C(=O)N(C)C(=O)[C@@H]3[C@](Cc3ccccc3)(C1=O)N2C(=O)c1ccc(Cl)cc1` gave PfGluPho inh -1, HKDC1 inhibitor 0, ABHD5-PLIN5 inh 4 and Granule exo inh -4.
Oc1ccc(N2CCN(C(=S)NCCc3ccccc3)CC2)cc1 was read as PfGluPho inh 67*, HKDC1 inhibitor 7, ABHD5-PLIN5 inh 4, Granule exo inh 0 and PfGluPho conf 11.
Screening Oc1cc2c(cc1O)[C@H]1c3ccc(O)c(O)c3OC[C@@]1(O)C2 returned PfGluPho inh 113*, HKDC1 inhibitor 5, ABHD5-PLIN5 inh 10, Granule exo inh -5, PfGluPho conf 98*, Diaph ctr 10uM 56* and Diaph ctr 30uM 30.
Screening CS(=O)(=O)c1ccc(N)c(SSc2cc(S(C)(=O)=O)ccc2N)c1 returned PfGluPho inh 97*, HKDC1 inhibitor 9, ABHD5-PLIN5 inh 83*, Granule exo inh 0, PfGluPho conf 99*, Diaph ctr 10uM -29 and Diaph ctr 30uM -20.
Cc1cccc(C)c1NC(=O)c1cc(S(=O)(=O)N2CCC3(CC2)OCCO3)ccc1F was read as PfGluPho inh 28, ABHD5-PLIN5 inh -1 and Granule exo inh 4.
For Cc1ccc(NC(=O)C2CCCN2S(=O)(=O)c2ccc(-c3ccc(=O)[nH]n3)s2)c(C)c1 (configuration not stated) the results were PfGluPho inh 1, HKDC1 inhibitor -3, ABHD5-PLIN5 inh 6 and Granule exo inh -1.
O=C(O)c1cccc(NC(=S)N/N=C/c2ccccn2)c1 was read as PfGluPho inh 68*, HKDC1 inhibitor -33, ABHD5-PLIN5 inh -5, Granule exo inh -11 and PfGluPho conf 44.
For O=C(O)C(CCC(C(=O)O)c1ccccc1)c1ccccc1 (configuration not stated) the results were PfGluPho inh 12, HKDC1 inhibitor -8, ABHD5-PLIN5 inh 0 and Granule exo inh -2.
